Results as given in ChEMBL document CHEMBL4715825, “Synthesis and biological evaluations of marine oxohexadecenoic acids: PPARα/γ dual agonism and anti-diabetic target gene effects” (Eur J Med Chem, 2018).
Active and inactive are the calls of the source. The calls are words filed in the database; no cut-off is given here.

Assays:
[1] = Cytotoxicity against African green monkey COS-1 cells assessed as cell viability at EC50 concentration for PPAR activation assay by LDH assay; assay type: cell-based; details: chlorocebus aethiops, read-out: Activity
In short: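 Assayed in the same COS-1 cultures as the Gal4-LBD PPAR reporter assays. Lactate dehydrogenase released into the medium was measured with a commercial kit per the maker's protocol. Absorbance was read at 492/750 nm.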

[2] = Cytotoxicity against African green monkey COS-1 cells assessed as cell viability at EC50 concentration for PPAR activation assay by XTT assay; assay type: cell-based; details: chlorocebus aethiops, read-out: Activity
In short: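 Run on COS-1 cells treated in parallel with the Gal4-LBD PPAR reporter assays. Metabolic NAD(P)H flux was measured by kit XTT assay per the maker's protocol. Absorbance was read at 450/690 nm.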

[3] = target: T1, Peroxisome proliferator-activated receptor gamma (Homo sapiens) (UniProt P37231); experiment: Agonist activity at human PPARgamma in 8 day differentiated human SGBS cells assessed as decrease in TNF gene expression at 2 uM incubated for 24 hrs by SYBR-green based qPCR analysis
T1 sequence (whole entry): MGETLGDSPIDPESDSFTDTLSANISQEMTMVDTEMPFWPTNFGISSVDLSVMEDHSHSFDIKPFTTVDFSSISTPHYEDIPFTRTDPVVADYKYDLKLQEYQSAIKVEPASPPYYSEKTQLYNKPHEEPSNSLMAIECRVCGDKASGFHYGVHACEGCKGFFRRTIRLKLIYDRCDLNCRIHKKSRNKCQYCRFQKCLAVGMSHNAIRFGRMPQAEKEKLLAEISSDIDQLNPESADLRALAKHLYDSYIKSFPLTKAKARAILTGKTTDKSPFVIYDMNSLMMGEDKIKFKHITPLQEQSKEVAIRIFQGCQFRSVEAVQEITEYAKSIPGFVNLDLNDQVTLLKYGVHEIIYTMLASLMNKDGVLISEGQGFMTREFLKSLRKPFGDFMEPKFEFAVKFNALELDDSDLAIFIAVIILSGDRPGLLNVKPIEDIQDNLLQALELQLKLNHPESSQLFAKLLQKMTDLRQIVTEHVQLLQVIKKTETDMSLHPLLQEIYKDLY

[4] = target: T1, Peroxisome proliferator-activated receptor gamma (Homo sapiens); experiment: Agonist activity at human PPARgamma in 8 day differentiated human SGBS cells assessed as decrease in CXCL1 gene expression at 2 uM incubated for 24 hrs by SYBR-green based qPCR analysis
[5] = target: T1, Peroxisome proliferator-activated receptor gamma (Homo sapiens); experiment: Agonist activity at human PPARgamma in 8 day differentiated human SGBS cells assessed as decrease in CXCL5 gene expression at 2 uM incubated for 24 hrs by SYBR-green based qPCR analysis
[6] = target: T1, Peroxisome proliferator-activated receptor gamma (Homo sapiens); experiment: Agonist activity at human PPARgamma in 8 day differentiated human SGBS cells assessed as decrease in IL-1 beta gene expression at 2 uM incubated for 24 hrs by SYBR-green based qPCR analysis
[7] = target: T1, Peroxisome proliferator-activated receptor gamma (Homo sapiens); experiment: Agonist activity at human PPARgamma in 8 day differentiated human SGBS cells assessed as decrease in […] gene expression at 2 uM incubated for 24 hrs by SYBR-green based qPCR analysis
[8] = target: T2, Peroxisome proliferator-activated receptor alpha (Homo sapiens, UniProt Q07869); experiment: Agonist activity at recombinant human PPARalpha LBD (168 to 468 residues) expressed in African green monkey COS-1 cells incubated for 18 hrs by luciferase reporter gene assay; assay type: cell-based
T2 sequence (Q07869 whole entry): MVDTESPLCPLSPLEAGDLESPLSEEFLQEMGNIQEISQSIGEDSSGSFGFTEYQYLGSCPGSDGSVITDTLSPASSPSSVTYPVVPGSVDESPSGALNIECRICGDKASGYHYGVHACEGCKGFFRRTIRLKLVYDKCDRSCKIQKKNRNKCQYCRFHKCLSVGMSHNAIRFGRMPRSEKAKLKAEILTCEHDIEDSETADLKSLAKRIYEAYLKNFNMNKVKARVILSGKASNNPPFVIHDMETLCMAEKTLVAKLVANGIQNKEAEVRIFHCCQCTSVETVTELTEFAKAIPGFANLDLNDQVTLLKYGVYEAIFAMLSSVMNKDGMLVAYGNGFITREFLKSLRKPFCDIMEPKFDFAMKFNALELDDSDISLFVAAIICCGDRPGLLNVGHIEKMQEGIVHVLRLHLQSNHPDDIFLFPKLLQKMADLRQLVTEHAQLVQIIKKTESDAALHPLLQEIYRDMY
In short: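 Transient Gal4 one-hybrid assay in COS-1 cells (7×10^4 per well), transfected 24 h after seeding. Plasmids were Gal4-DBD fused to the human nuclear receptor LBD, a 5×UAS-SV40 luciferase reporter and pRL-CMV Renilla control. Ligand in DMSO (final 0.1%) was added 5 h post-transfection. Dual-luciferase activity was read after 18 h, expressed as RLU, from three biological replicates in quadruplicate.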

Structure (SMILES)	viability [1] [%]	viability [2] [%]	Activity [3]	Activity [4]	Activity [5]	Activity [6]	Activity [7]	EC50 [8] [µM]
Cc1cccc(Nc2cc(Cl)nc(SCC(=O)O)n2)c1C [PIRINIXIC ACID]	> 95	> 95						
CN(CCOc1ccc(CC2SC(=O)NC2=O)cc1)c1ccccn1 (configuration not stated) [ROSIGLITAZONE]	> 95	> 95	inactive	inactive	inactive	inactive	inactive	
CCCCCCCCCCCCCCCC(=O)O [PALMITIC ACID]	> 95	> 90						35
